Assay results reported in ChEMBL document CHEMBL3259621, “Novel merosesquiterpene exerts a potent antitumor activity against breast cancer cells in vitro and in vivo” (Eur J Med Chem, 2014).
Calls of active or inactive are those of the source. The calls are words filed in the database; no cut-off is given here.

Assays:
Mus musculus = test: Toxicity in C57BL/6 mouse allografted with mouse E0771 cells assessed as diarrhea at 5 to 15 mg/kg, po; assay type: organism-based; set-up: dose 5-15 mg/kg, route oral; settings: in vivo
In short: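 C57BL/6 mice (10 per group) injected subcutaneously in the right side with 1 × 10⁶ E0771 cells. At day 9, with tumours at 75 mm³, mice were randomised to oral vehicle (1% methylcellulose) or 5, 10 or 15 mg/kg on six occasions. Animals were monitored to day 42 for survival and for signs of toxicity such as hair loss or diarrhoea.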

MCF7 [1] = test: Induction of apoptosis in human MCF7 cells assessed as increase in phosphorylated p53 level at 2 uM after 4 to 24 hrs by Western blotting analysis relative to control; assay type: functional, cell-based
In short: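 MCF-7 seeded at 5 × 10⁴/cm² and exposed at 24 h to 2 µM compound for 0, 4, 8, 16 and 24 h. Lysates separated on 12% SDS gels, transferred to nitrocellulose, blocked in 5% milk. Primary antibodies applied overnight at 4 °C, then secondary 1 h at room temperature. Detection by ECL chemiluminescence with β-actin as loading reference.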

MCF7 [2] = test: Cell cycle arrest in human MCF7 cells assessed as accumulation at […] phase after 48 hrs by propidium iodide/RNAse staining-based FACS analysis; assay type: functional
[3] = Therapeutic index, ratio of IC50 for human CCD-18Co cells to IC50 for human SW480 cells; assay type: cell-based; settings: CCD-18Co cells versus SW480 cells, read-out: Ratio IC50
MCF7 [4] = test: Cell cycle arrest in human MCF7 cells assessed as accumulation at G0-G1 phase at 3 uM after 24 hrs by propidium iodide/RNAse staining-based FACS analysis (reference value: 42.34 %); assay type: functional
[5] = Therapeutic index, ratio of IC50 for human CCD-18Co cells to IC50 for human T84 cells; assay type: cell-based, T84; CCD-18Co; settings: CCD-18Co cells versus T84 cells, read-out: Ratio IC50

## C=C1CC[C@@H]2[C@](C)(CCC[C@]2(C)C(=O)OC)[C@H]1Cc1c(C)ccc2c1C(=O)C=CC2=O
Mus musculus
  Activity: Non-toxic
MCF7 [1]
  Activity: Active
MCF7 [2]
  Activity: Dose-dependent effect
[3]
  selectivity ratio: 0.36
MCF7 [4]
  Activity: 75.7%
[5]
  selectivity ratio: 0.59
